# PubChem BioAssay AID573 (SRMLSC, 2007)
# The campaign covered roughly 65,000 compounds. About 1,400 (2.2%) were called active. The full list was thinned out, with actives kept by preference. Values without a mark were called inactive.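 The calls were made as follows: active = growth inhibition at or above a cutoff equal to the mean over every tested compound plus 3 SD (cut at about 60% in these data); inactive = the rest.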
# Test: E. coli ΔtolC antibacterial growth inhibition – strain BW25113 ΔtolC::kan, 384-well, primary screen (AID 573);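 also: growth measured after 20 h incubation at 37 °C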
# Conditions: E. coli BW25113 tolC mutant growth, OD615; active compounds read high; screened at 10 µM (by protocol)
# Outline: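 Assay system: tolC-deleted E. coli BW25113. Medium: kanamycin-containing LB broth (50 µg/mL). Dosing: 10 µM final, single dose. Timing: bacterial growth with compound for 20 h at 37 °C. Detection: A615 absorbance measurement. Read-out basis: growth inhibition in percent.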
row,Structure (SMILES),growth inhibition
1,CCOc1ccccc1NC(=O)C1CCN(S(=O)(=O)c2c(C)nn(C)c2C)CC1,-6.48%
2,O=C(Nc1ccc(-c2nnc(-c3ccccc3)o2)cc1)c1ccc(Br)o1,-0.33%
3,N#CCCN(CCC#N)c1nnc(-c2ccccc2)s1,16.1%
4,Cc1cc(NS(=O)(=O)c2ccccc2)no1,-26.8%
5,CCCc1nc2ccccc2c(=O)n1NC(=O)c1c(O)c2ccccc2[nH]c1=O,72.5% (active)
6,CC(C)OCCCNc1ncnc2c1[nH]c1ccc(F)cc12,96.2% (active)
7,Cc1cc(C)c(C#N)c(SCc2[nH]nc3c2C(c2ccccc2)C(C#N)=C(N)O3)n1 (stereo not given),18.3%
8,O=C(NCc1cccs1)C1CCN(S(=O)(=O)c2ccc3c(c2)OCCO3)CC1,-14.5%
9,O=C(Nc1ccc2c(c1)OCO2)C1CC(c2c(F)cccc2Cl)=NO1 (stereo not given),18%
10,CCOC(=O)c1c(NC(=O)CSc2nnc(C)c(=O)[nH]2)sc2c1CCC2,66.5% (active)
11,CCCSc1nc2c(c(=O)[nH]c(=O)n2C)n1CCc1ccccc1,5.24%
12,O=C1NC(Nc2nc3ccccc3s2)(C(F)(F)F)C(=O)N1C1CCCCC1 (stereo not given),100% (active)
13,COc1ccc2nc(N3CCCC(O)C3)c(C#N)cc2c1 (stereo not given),5.39%
14,Cc1cc(C(F)(F)F)c(C#N)c(SCC(=O)NC2CC2)n1,16.2%
15,COc1ccc(C2N=C(N)N=C(N)N2c2ccccc2)cc1OC (stereo not given),4.96%
16,c1ccc2[nH]c(NCCN3CCOCC3)nc2c1,-17.2%
17,CC(C(=O)N1CCOCC1)N1c2cccc3cccc(c23)S1(=O)=O (stereo not given),-2.26%
18,CC(C)Cc1cc(C(=O)Nc2cc(Br)ccc2O)no1,80.4% (active)
19,O=C(NCCCN1CCCCCC1)C1CC(=O)N(C2CCCC2)C1 (stereo not given),-11.7%
20,O=C(Nc1cccc(F)c1)c1ccc(S(=O)(=O)N2CCCC2)cc1,8.01%
21,O=C(Nc1nnc(-c2ccc(Cl)cc2)o1)c1ccccc1Br,100% (active)
22,CCOC(=O)N1CCN(C(=O)C2CCN(c3ncnc4c3sc3cccc(F)c34)CC2)CC1,32.2%
23,CCOC(=O)Cn1c(CN(Cc2ccccc2)Cc2ccccc2)nc2c1c(=O)[nH]c(=O)n2C,13%
24,COC(=O)c1sc(=S)n(-c2ccccc2)c1N,-12.6%

row,Structure (SMILES),growth inhibition
1,COc1ccccc1N1CCN(C(=O)c2c(-c3c(Cl)cccc3Cl)noc2C)CC1,23.5%
2,NC(=O)C1CC=CCC1C(=O)OCC(Cl)=C(Cl)Cl (stereo not given),3.92%
3,CC1CCN(c2oc(-c3ccccc3F)nc2C#N)CC1,71.3% (active)
4,Cc1nonc1NC(=O)c1ccccc1Br,-1.19%
5,Cc1nc(SC(C)C)[nH]c(=O)c1Cc1ccccc1,0%
6,Cc1oc(C)c(C(=O)NCCCC(=O)O)c1C(=O)NCCCC(=O)O,-20.2%
7,Cn1c(=O)[nH]c(=O)c2c1nc(N(CCO)Cc1ccccc1)n2Cc1ccccc1Cl,0.78%
8,COc1ccc(N2CCN(Cc3cc(=O)oc4ccc5ccccc5c34)CC2)cc1,11.6%
9,COc1ccc(Nc2oc(-c3ccccc3Cl)nc2C#N)cc1,9.32%
10,COc1ccccc1N1CCN(C(=O)CN(Cc2ccc(Cl)cc2)S(C)(=O)=O)CC1,25.9%
11,C=C(C)COc1ccc(-c2n[nH]c(C)c2-c2ccccc2)c(O)c1,95.4% (active)
12,N#CCCN1CCN(S(=O)(=O)c2ccc(S(=O)(=O)NC3CCCCC3)cc2)CC1,-0.61%
13,COc1cccc(Nc2nnc(SCC(=O)N3CC(C)OC(C)C3)s2)c1 (stereo not given),8.6%
14,CCSC1=C(C#N)C(=O)n2c1cc1c2CCCC1,11.6%
15,CCOC(=O)C1CCN(c2ncnc3c2oc2ccc(Br)cc23)CC1,100% (active)
16,CC(=O)c1cnc(Nc2nc(C)c3cc(C)ccc3n2)nc1C,-6.16%
17,N#Cc1nc(Cc2cccc3ccccc23)oc1NCc1ccc2c(c1)OCO2,57.4%
18,CCOC(=O)C1Cn2c(nc3c(c2=O)C(C)(CC)Cc2ccccc2-3)S1 (stereo not given),67.9% (active)
19,C1=C(N2CCOCC2)/C(=C/c2nc3ccccc3[nH]2)CC1,-16.7%
20,CCCOC(=O)c1cc2ccccc2oc1=O,-13.8%
21,CCS(=O)(=O)n1nc(-c2ccccc2)nc1SCc1ccccc1,62.5% (active)
22,Cc1cc(C)nc(N2CCN(c3ncnc4c3oc3ccccc34)CC2)n1,-15.7%
23,c1csc(-c2nc(-c3ccncc3)no2)c1,1.08%
24,Cc1cccc(NC(=O)COc2ccc(Br)cc2C)n1,8.04%

row,Structure (SMILES),growth inhibition
1,O=C(Nc1ccccc1)N(Cc1cccnc1)Cc1ccco1,-11.4%
2,Clc1ccc(Cn2ncc3c(NCc4cccnc4)ncnc32)cc1,18.6%
3,COc1c(Br)cc2c(C)c(C(=O)N3CCOCC3)oc2c1Br,0.15%
4,CCc1nnc(NC(=O)c2ccc(S(=O)(=O)NC3CCCCC3)cc2)s1,18.5%
5,Cc1nc2nc(COc3ccccc3)[nH]n2c(=O)c1Cc1ccccc1,100% (active)
6,Cc1ccccc1-c1nc(CS(=O)(=O)CC(=O)N2CCc3ccccc3C2)c(C)o1,63% (active)
7,COc1ccc2c(c1)CCc1c(C(=O)N3CCCC3)noc1-2,-0.81%
8,Fc1ccccc1C(c1nnnn1Cc1ccc2c(c1)OCO2)N1CCN(Cc2ccccc2)CC1 (stereo not given),20.4%
9,CCOC(=O)c1c(-n2cnnn2)sc(C)c1C,1.46%
10,COC(=O)c1ccc(/C=N\n2c(C)nnc2C)cc1,-9.6%
11,CCCCCCn1c(CN2CCCC(C)C2)nc2c1c(=O)n(C)c(=O)n2C (stereo not given),60.7% (active)
12,Cn1c(=O)[nH]c(=O)c2c1nc(NCCCn1ccnc1)n2Cc1cccc(Br)c1,-18.6%
13,CC1(C)Cc2ccccc2-c2nc(CN3CCOCC3)[nH]c(=O)c21,5.57%
14,Cc1cccc2nc(CNc3ccc(F)cc3)cn12,4.83%
15,Cc1c(C(=O)N2CCOCC2)[nH]c2ccc(OCc3ccccc3)cc12,1.84%
16,CCOC(=O)N1CCN(S(=O)(=O)c2ccc(C(=O)Nc3ccc(F)cc3F)cc2)CC1,-4.51%
17,CS(=O)(=O)NCc1ccc(C(=O)NCc2ccccc2)cc1,-9.06%
18,Cc1cc(C)n(-c2nc(SCC(=O)N3CCCC3)c3c4c(sc3n2)CCCC4)n1,85.9% (active)
19,Nc1cc(=O)nc(SCc2ccccc2)n1Cc1ccco1,7.07%
20,COc1ccc(CCNC(=O)c2cc3sccc3n2C)cc1OC,7.67%
21,O/N=C1\CC2(Cc3nonc31)OCCO2,-23.4%
22,c1ccc(Nc2nc(-c3ccncc3)cs2)nc1,-16.7%
23,CCOC(=O)C1C(=O)NC(N2CCN(c3ccccc3)CC2)=NC1c1ccco1 (stereo not given),-7.5%
24,COC(=O)CSc1nc(C2CC2)nc2ccccc12,15.2%

row,Structure (SMILES),growth inhibition
1,CCOC(=O)c1ccc(NC(=O)CS(=O)(=O)c2cn(CC)c3ccccc23)cc1,12.6%
2,C=CCn1c(CSc2nc3ccccc3s2)nnc1SCC(=O)NCc1ccco1,29.4%
3,COc1ccc(C(C(O)C(=O)c2c[nH]c3ccccc23)N2CCN(c3ccccc3)CC2)cc1 (stereo not given),72.1% (active)
4,CCCCc1nc2c(=O)[nH]c3ccccc3c2o1,-2.92%
5,O=C(CCCCn1c(=O)[nH]c2ccccc2c1=O)NCc1ccc2c(c1)OCO2,1.02%
6,CCOc1ccc2nc(N3CCCN(C(=O)Nc4ccccc4C)CC3)c(C#N)cc2c1,62.3% (active)
7,CC1(c2ccccc2Cl)NC(=O)N(CC(=O)NC(=O)NCc2ccco2)C1=O (stereo not given),-3.76%
8,COc1ccc(OC)c2sc(NC(=O)C3COc4ccccc4O3)nc12 (stereo not given),70.5% (active)
9,CCOCCc1c(O)nc(SCC(=O)NCc2ccco2)[nH]c1=O,-0.82%
10,CCC(Oc1ccccc1)C(=O)NCc1cccnc1 (stereo not given),-6.02%
11,C=CCn1c(N)c(S(=O)(=O)c2cccs2)c2nc3ccccc3nc21,26.6%
12,C=CCn1c(N)c(C(=O)OCC(C)C)c2nc3ccccc3nc21,30.8%
13,O=C(Nc1ccccc1N1CCN(c2ccccc2)CC1)c1cccc(F)c1,17.8%
14,CS(=O)(=O)N(CC(=O)N1CCN(c2cccc(Cl)c2)CC1)c1ccccc1,1.41%
15,O=C(CSc1nnc(-c2ccco2)n1Cc1ccccc1)NC(=O)NCc1ccco1,12.2%
16,CCCC(C(=O)N1CCOCC1)N1C(=O)C2C3C=CC(C3)C2C1=O (stereo not given),-13.1%
17,O=c1oc2c(CN3CCCCC3)c(O)ccc2c2c1CCCCC2,2.35%
18,COc1ccc(CCN2C(=O)c3[nH]nc(-c4ccccc4O)c3C2c2ccc(C)cc2)cc1OC (stereo not given),64.4% (active)
19,CCCn1c(=NC(C)=O)c(C(=O)OCC)cc2c(=O)n3ccccc3nc21,-3.58%
20,O=C(CN1CCN(c2nc(-c3ccccc3)cs2)CC1)NCc1ccc2c(c1)OCO2,50%
21,Cc1ccccc1OCC(=O)Nc1ccc(N2CCN(C(=O)C(C)C)CC2)c(Cl)c1,42.8%
22,O=C(CSc1nnc(-c2ccccc2)o1)N1CCOCC1,-8.06%
23,N#Cc1nc(COc2ccc(-c3ccccc3)cc2)oc1NCc1cccnc1,88.7% (active)
